Most compounds without a hit are left out; they make up all but 2% or so of the library.
DNMT1 block: inhibitors of human DNMT1. inhibition (reported as % activation of signal), % at 10 µM. P26358. hit rate 0.83% among 360,000. DNMT1 molecular beacon, Hinp1I cleavage, fluorescence; in the data active = inhibition above about 50%
STEP block: STEP (human) phosphatase inhibition; hit rate 0.25% among 360,000; recombinant STEP, OMFP fluorogenic substrate, fluorescence; P54829; inhibition, % at 20 µM;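 active = inhibition at 20 µM, scaled per plate between control wells, above about 37%, limit read from the data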
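Measure: Control-normalized % inhibition with plate pattern correction | Test system: STEP phosphatase, cell-free reaction | Medium: pH 6.0 Bis-Tris with DTT and Tween 20 | Technique: Fluorescence, 480/540 nm | Times: Reaction 20 min, ambient temperature | Doses: Single compound dose of 20 µM, 1% DMSO final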
LMPTP inh: LMPTP (human) inhibition; P24666; recombinant LMPTP-A, OMFP fluorogenic substrate, fluorescence intensity; inhibition, % at 20 µM; hit rate 0.22% among 360,000; AID 651560;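 active = compounds that cut the enzyme signal by at least half of the control window in the single-dose screen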
Target sequence (P24666 whole entry, looked up): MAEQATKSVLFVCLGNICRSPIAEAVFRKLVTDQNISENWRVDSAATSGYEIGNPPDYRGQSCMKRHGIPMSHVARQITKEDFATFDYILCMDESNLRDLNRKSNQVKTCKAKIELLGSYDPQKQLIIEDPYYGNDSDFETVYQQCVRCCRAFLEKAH
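Assay system: LMPTP-A enzyme. Input: 0.625 nM LMPTP-A final. Probe or stimulus: 400 µM OMFP. Compound dosing: single 20 µM dose. Schedule: 50 min dark incubation at room temperature. Detection: fluorescence intensity of OMFP turnover product. Read-out: percent inhibition versus substrate-only and uninhibited controls. Benchmarks: no-enzyme low control, uninhibited high control.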
Rpn11 inh: Rpn11 (human) deubiquitinase inhibition | human 26S proteasome, Ub4-pepOG fluorescence polarization; 20S core pre-blocked with epoxomicin | hit rate 0.59% among 360,000 | O00487 | inhibition, % at 20 µM;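 active = inhibition at 20 µM, scaled to each plate's controls, above about 33%, limit read from the data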
Target sequence (O00487 whole entry, looked up): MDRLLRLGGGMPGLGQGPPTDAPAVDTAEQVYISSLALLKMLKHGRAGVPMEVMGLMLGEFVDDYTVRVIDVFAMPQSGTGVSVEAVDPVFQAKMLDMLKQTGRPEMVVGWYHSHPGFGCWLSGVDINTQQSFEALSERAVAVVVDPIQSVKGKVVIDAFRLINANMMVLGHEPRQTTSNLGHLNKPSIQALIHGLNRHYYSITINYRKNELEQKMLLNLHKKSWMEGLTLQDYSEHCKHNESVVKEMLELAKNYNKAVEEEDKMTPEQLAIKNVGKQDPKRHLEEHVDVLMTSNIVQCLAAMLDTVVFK
Scp-1 inhibitor: Scp-1 (human) phosphatase inhibition | Q9GZU7 | Recombinant Scp1, phosphopeptide, malachite green phosphate absorbance | inhibition, % at 20 µM | hit rate 0.88% among 340,000;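 active = inhibition above about 50% at 20 µM, limit read from the data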
Target sequence (Q9GZU7 76-261 limits assumed): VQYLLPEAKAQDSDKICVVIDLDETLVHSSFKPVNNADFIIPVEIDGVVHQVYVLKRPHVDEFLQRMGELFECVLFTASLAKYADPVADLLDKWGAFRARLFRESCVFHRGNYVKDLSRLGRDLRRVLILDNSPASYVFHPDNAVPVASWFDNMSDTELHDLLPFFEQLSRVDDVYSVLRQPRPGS
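Assay system: SCP-1 catalytic fragment, aa 76-261 | Buffer or medium: Tris acetate buffer pH 5.5 with MgCl2 and Tween-20 | Compound: One concentration, 20 µM, with 1.0% DMSO | Also added: Phospho 17-mer peptide substrate | Signal: Absorbance at 630 nm | Incubation: 45 min enzyme reaction at room temperature | Measure: % inhibition of SCP-1 phosphate liberation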
Scp1 confirm: confirmation of human Scp-1 phosphatase inhibitors. shares compounds with Scp-1 inhibitor. recombinant SCP-1 catalytic domain, phosphate release, malachite green absorbance. inhibition, % at 20 µM. hit rate 61% among 2,500
MG interference: counter-screen for Scp-1 inhibitors: colorimetric interference | shares compounds with Scp-1 inhibitor | Colorimetric interference counterscreen, malachite green absorbance 630 nm | apparent inhibition (interference), % at 20 µM | 2,500 tested, under 10 active;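 note: compounds added after enzyme reaction finished so only phosphate colour detection is probed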
Scp1 DSF: Scp-1 (human) binding by thermal shift | shares compounds with Scp-1 inhibitor | Recombinant SCP1, Sypro Orange thermal shift Tm | thermal shift relative to vanadate control, % at 40 µM | hit rate 25% among 1,500 | AID 540329;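 active = substances whose mean melting-temperature shift, as a percentage of the reference inhibitor's shift, reaches about 5.3%, limit read from the data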
Of the large screens only hits and unclear results are named; the others gave an inactive call (follow-up assays come after a bar, where shown); ! = not active in a repeat.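 Rule for the calls, unless noted: active = inhibition of at least 30% at 20 µM; inactive = the rest.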

COc1cccc(CN2CCC2(C)C(=O)NCc2cccc(C(F)(F)F)c2)c1OC (stereo unspecified)	none (no result: Scp-1 inhibitor)
O=C(CSc1n[nH]c(C2CCCC2)n1)NC1CCCC1	Scp-1 inhibitor 64 | Scp1 confirm inactive | MG interference inactive
Cc1ccc(N=Cc2cc(Cc3ccccc3Cl)cc([N+](=O)[O-])c2O)c(O)c1	none
O=C(O)c1cccc(-n2c(/C=C/c3ccccc3)nc3ccccc3c2=O)c1	none
O=C(Nc1ccccc1)C1CCCN1C(=O)NCc1ccccc1 (stereo unspecified)	none
Cn1nnc(-c2ccc(OCc3ccccc3F)cc2)n1	Scp-1 inhibitor 65 | Scp1 confirm inactive | MG interference inactive
CCOC(=O)C1C(C(C)=O)=C(c2ccccc2)c2ccccc2N1S(=O)(=O)C(F)(F)F (stereo unspecified)	Scp-1 inhibitor 88 | Scp1 confirm inactive | MG interference inactive
COC(=O)c1ccccc1NC(=O)CSc1nc(N)cc(=O)[nH]1	Scp-1 inhibitor 57 | Scp1 confirm 34 | MG interference inactive | Scp1 DSF inactive
CCCC(NC(=O)Cc1c(C)c2cc3c(C)c(C)oc3c(C)c2oc1=O)C(=O)N[C@@H](Cc1ccccc1)C(=O)O (stereo partly specified)	Rpn11 inh 76, Scp-1 inhibitor 98 | Scp1 confirm 88 | MG interference inactive | Scp1 DSF inactive
COc1cc(C(=O)NNC(=O)C2CCC2)cc(OC)c1OC	none
Cc1c(OC(C)C(=O)NCC(O)c2ccccc2)ccc2c3c(c(=O)oc12)CCC3 (stereo unspecified)	none
CCn1cc(S(=O)(=O)c2ccc(C)cc2)c(=O)c2cc(F)c(N3CCN(C)CC3)cc21	Scp-1 inhibitor 61 | Scp1 confirm inactive | MG interference inactive
CCC(=O)OCOc1ccc(/C=C2/CCC(CN(C)C)C2=O)cc1 (stereo unspecified)	none
C/C=C/C=C/C(=O)N1CC2(CC(c3cccc(NC(=O)/C=C/C)c3)=NO2)C[C@@H]1C(N)=O (stereo partly specified)	Scp-1 inhibitor 56 | Scp1 confirm inactive | MG interference inactive
CCOc1ccccc1NC(=O)C(NCC1(N2CCCCC2)CCCCC1)c1ccccc1 (stereo unspecified)	Scp-1 inhibitor 65 | Scp1 confirm inactive | MG interference inactive
CCN(CCCCN1C(=O)c2ccccc2C1=O)c1ccc2c(c1)C(=O)N(C)C2=O	Scp-1 inhibitor 67 | Scp1 confirm 68 | MG interference inactive | Scp1 DSF inactive
CCCCCC(=O)N=Nc1c(O)[nH]c2ccc([N+](=O)[O-])cc12	none
Cc1ccc2cc(C)c3nnc(SCC(=O)NCc4ccco4)n3c2c1	Scp-1 inhibitor 78 | Scp1 confirm 57 | MG interference inactive | Scp1 DSF inactive
CN(C)S(=O)(=O)c1cccc(C(=O)NCCOC(=O)c2cc(F)c(F)cc2Cl)c1	none
O=C1CCCN1CCCNc1nc2c(S(=O)(=O)c3ccc(Br)cc3)nnn2c2ccccc12	none
Cc1cccc(NC(=S)NC(=O)CC2CC(C)(C)OC2=O)c1 (stereo unspecified)	none | Scp1 confirm inactive | MG interference inactive
Cc1cccc(NC(=O)CN2C(=O)S/C(=C\c3ccc(-c4cccc(C(=O)O)c4C)o3)C2=O)c1	Scp-1 inhibitor 78 (no result: DNMT1 block, STEP block, LMPTP inh, Rpn11 inh) | Scp1 confirm 81 | MG interference inactive | Scp1 DSF 8.1
COc1cc2c(cc1NC(=O)CSc1ccc(C)cc1)oc1ccccc12	none
CC1=C(C(=O)N2CCCCCC2)CC(CC(=O)NCCc2ccccn2)C(=O)N1Cc1ccc(C(C)(C)C)cc1 (stereo unspecified)	none (no result: DNMT1 block, STEP block, Rpn11 inh, Scp-1 inhibitor)
O=C(Nc1ccccc1C(=O)N1CCCCCC1)c1ccccc1	Scp-1 inhibitor 58.5 | Scp1 confirm inactive | MG interference inactive
Cc1ccn2c(=O)nc(SCC(=O)NCc3ccccc3)nc2c1	Scp-1 inhibitor 87 | Scp1 confirm 61 | MG interference inactive | Scp1 DSF 5.7
COc1cc(/C=C2\C(=N)N3N=C(S(C)(=O)=O)SC3=NC2=O)cc(OC)c1OCCOc1ccc(C)cc1	none
COc1ccc(N2CC(C(=O)Nc3ccc(S(=O)(=O)N4CCCC4)cc3)CC2=O)cc1 (stereo unspecified)	Scp-1 inhibitor 54 | Scp1 confirm inactive | MG interference inactive
O=C(N=Nc1c(O)[nH]c2ccc([N+](=O)[O-])cc12)c1ccccc1Cl	STEP block 73, Scp-1 inhibitor 99 | Scp1 confirm 70 | MG interference inactive | Scp1 DSF 16
CCOC(=O)c1nn(-c2ccc(C)cc2)c(=O)cc1OCC(=O)Nc1cccc(OC)c1	none
Cc1ccc(C(=O)Nc2cccc(NC(=O)c3ccc(C)c([N+](=O)[O-])c3)n2)cc1[N+](=O)[O-]	Scp-1 inhibitor 70.0 | Scp1 confirm 66.6 | MG interference inactive | Scp1 DSF 13.7
CSc1cccc(N2CC(C(=O)Nc3cccc(S(=O)(=O)N4CCCC4)c3)CC2=O)c1 (stereo unspecified)	Scp-1 inhibitor 74 | Scp1 confirm 76 | MG interference inactive | Scp1 DSF inactive
CC1CCC2(CC1)NC(=O)N(CC(=O)NCc1ccc(F)cc1)C2=O (stereo unspecified)	none
C/C(=N\Nc1nncc2ccccc12)c1ccc(C(C)(C)C)cc1	Scp-1 inhibitor 57 | Scp1 confirm inactive | MG interference inactive
Cc1cc2nc(/C(C#N)=C\c3ccc(-c4ccccc4C(=O)O)o3)[nH]c2cc1C	none (not shown: Rpn11 inh)
c1ccc(Nc2nnc(-c3cccnc3)s2)cc1	none
CC[N+](CC)(CC)CCOc1ccc(/C=C/c2ccccc2)cc1	Scp-1 inhibitor 73.7 | Scp1 confirm 50.3 | MG interference inactive | Scp1 DSF inactive
O=C1C=C(Nc2ccccc2)c2ccccc2C1=O	none
COc1ccc(CC(=O)Nc2cccc(-c3nnc(-c4ccccc4)o3)c2)cc1OC	none
C=CCN1C(=O)C2(OCCO2)c2cc(C)ccc21	none
Cc1nn(C)c(Cl)c1S(=O)(=O)N1CCC(CO)(CCc2ccccc2)CC1	Scp-1 inhibitor 80.8 | Scp1 confirm inactive | MG interference inactive
O=C(O)CC(CN1C(=O)c2ccccc2C1=O)c1ccccc1 (stereo unspecified)	none
Fc1ccc(CSc2nc3ncc(Br)cc3[nH]2)cc1	Scp-1 inhibitor 59 | Scp1 confirm 70 | MG interference inactive | Scp1 DSF inactive
Oc1ccc2ccccc2c1-c1sc(Nc2ccccc2)n[n+]1-c1ccc(F)cc1	none
Nc1cccc2c1C(=O)c1ccc(Cl)cc1C2=O	Scp-1 inhibitor 50 | Scp1 confirm inactive | MG interference inactive
COCCCNC(=S)N1CCC(C(=O)c2ccc(Cl)cc2)CC1	none

Screening results deposited in PubChem by Sanford-Burnham Center for Chemical Genomics.
